Experimental data as given in ChEMBL document CHEMBL1126049, “Bioreductive fluorescent markers for hypoxic cells: a study of 2-nitroimidazoles with 1-substituents containing fluorescent, bridgehead-nitrogen, bicyclic systems” (J Med Chem, 1992).

Key:
Assay type in all cases: cell-based
Details in all cases: Cricetulus griseus
V79-379A [1] = assay: Cytofluorimetric analysis of V79 379A chinese hamster cells incubated under hypoxic conditions with the compound (10e-4 M)
Procedure, shortened: (§1)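 V79 379A Chinese hamster cells grown as exponential suspension cultures in Eagle's MEM (Earle's salts, suspension-modified) with 7.5% foetal calf serum. Cells incubated with drug at 37 °C under oxic (air + 5% CO2) or hypoxic (nitrogen + 5% CO2) gassing. Flow cytometry used 365 nm laser excitation at 100-200 mW. Emission collected >390 nm, or >410 nm for some compounds. Data gated on forward scatter and fluorescence to exclude debris. Mean fluorescence in arbitrary units, normalized for PMT gain and laser power.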

V79-379A [2] = assay: Maximum accumulation of fluorescent metabolites in V79 379A chinese hamster cells after incubation with the compound (10e-4) at tmax; procedure, shortened: as §1
V79-379A [3] = assay: Cytofluorimetric analysis of V79 379A chinese hamster cells incubated under oxic conditions with the compound (10e-4 M); procedure, shortened: as §1

| SMILES | Fluorescence (V79-379A [1]) [AU] | Tmax (V79-379A [2]) [h] | Fluorescence (V79-379A [3]) [AU] |
| --- | --- | --- | --- |
| CCOC(=O)c1c(C(=O)NCCN(CCO)CC(O)Cn2ccnc2[N+](=O)[O-])cn2ccccc12 (centres undefined) | 1140 | 6 | 66 |
| O=[N+]([O-])c1nccn1CC(O)CNc1ccc(-c2cc3ccccn3c2)cc1 (centres undefined) | 169 | 6 | 107 |
| Cc1c(C)n2c(CNCC(O)Cn3ccnc3[N+](=O)[O-])c(C)c(=O)n2c1=O (centres undefined) | 89 | 15 | 33 |
| Cc1c(C)n2c(CN(C)CC(O)Cn3ccnc3[N+](=O)[O-])c(C)c(=O)n2c1=O (centres undefined) | 55 | 15 | 43 |
| O=[N+]([O-])c1nccn1CC(O)CNc1ccc(-c2cn3ccccc3n2)cc1 (centres undefined) | 1570 | 6 | 417 |
| O=c1c(NCC(O)Cn2ccnc2[N+](=O)[O-])cnc2ccccn12 (centres undefined) | 1750 | 6 | 603 |
| N#Cc1c(C(=O)NCCN(CCO)CC(O)Cn2ccnc2[N+](=O)[O-])cn2ccccc12 (centres undefined) | 81 | 6 | 27 |
| CCOC(=O)c1c(C)c(CN(C)CCCn2ccnc2[N+](=O)[O-])c2ccccn12 | 765 | 6 | 258 |
